Cav32 inh: inhibitors of human Cav3.2 T-type calcium channel. O95180. Cav3.2-expressing cells, Fluo-4 calcium fluorescence FDSS; active compounds read low. B-score at 10 µM. 4% of 100,000 active. AID 449739;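 active = single-dose well whose peak fluorescence ratio is a statistical outlier from its plate by either plate-standardised score or position-corrected B-score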
HUVEC prolif 384: human endothelial cell proliferation inhibition; HUVEC proliferation, CellTiter-Glo luminescence, 72 h; active compounds read low; viability, % at 10 µM (by protocol); 1.1% of 86,000 active; AID 648;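 active = viability at or below 30%; inactive = viability above 30%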;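 also: 100% = median luminescence of DMSO-only cell control wells on each plate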
HCT116 bCat-KO: beta-catenin-lacking colon tumor cell growth suppression. HCT116 beta-catenin knockout viability, CellTiter-Glo, 60 h; active compounds read low. viability, % at 10 µM. 1.5% of 140,000 active. AID 818;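 active = viability at or under a set limit, the compound median less 4 SD, cut at about 6% in these data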;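 also: 0% = Hyamine 1622 control at 20 µM and 100% = untreated cell control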
H69AR inhibit: growth inhibitors of human H69AR lung tumor cells; H69AR lung tumor viability, ATP luminescence, 72 h; active compounds read low; AID 598; viability, % at 10 µM; 6% of 85,000 active;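 active = viability at or below 40%; inactive = viability above 40%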;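 also: multidrug resistant small cell line overexpressing MRP-1 efflux transporter; 100% = mean luminescence of untreated control wells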
PTEN del growth: growth suppressors of cells with PTEN tumor suppressor deletion | 1.2% of 140,000 active | HCT116 PTEN-null viability, CellTiter-Glo, 60 h; active compounds read low | viability, % at 10 µM;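 active = viability at or below a set limit, 4 SD under the median of all tested compounds, cut at about 3.7% in these data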;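 also: PTEN knockout HCT116 line with beta catenin targeted HCT116 as companion control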
Fibroblast inh: blocks proliferation of human lung fibroblasts. LL 47 human lung fibroblast viability, ATP luminescence; active compounds read low. viability, % at 10 µM. 1.1% of 85,000 active. AID 719;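 active = viability at or below 50% in the single dose screen; inactive = viability above 50%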;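 also: compound exposure lasted 72 h before the ATP readout; 100% = median luminescence of untreated cell-only wells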
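Material: human LL 47 lung fibroblast cells; quantity: 1,150 cells/well; medium: IMEM plus 15% FBS; doses: 0.1% DMSO in all compound wells; timing: overnight attachment after seeding, then 72 h compound exposure at 37 °C; detection: CellTiter-Glo luminescence; measure: % viability of median cell-only signal; controls: cell-only wells, no compound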
An asterisk follows results filed as active; x = no result shown. Only some compounds are listed: those with a hit (about 7.1% of all), similar ones and a draw of the others.

SMILES | Cav32 inh | HUVEC prolif 384 | HCT116 bCat-KO | H69AR inhibit | PTEN del growth | Fibroblast inh
CN1C/C(=C\c2ccc(N3CCOCC3)cc2)C(=O)/C(=C/c2ccc(N3CCOCC3)cc2)C1 | x | x | 2.9* | x | 2.2* | x
Cc1cc2oc(=O)cc(CN3CCC(C)CC3)c2cc1Cl | -9.9* | 97 | 84 | 98 | 75 | 98
CCOc1cc(S(=O)(=O)NCCc2ccc(OC)c(OC)c2)c(OCC)cc1-n1cnnn1 | 0.022 | 94 | 92 | 84 | 109 | 87
C=CCn1c(SCC(=O)Nc2ccc3c(c2)OCO3)nnc1-c1cc(Br)ccc1O | -6.6* | 79 | 96 | 83 | 83 | 103
O=C(CSc1nc2nc(-c3cccs3)cc(C(F)(F)F)c2c(=O)[nH]1)NCc1ccco1 | -4* | x | 84 | x | 80 | x
COc1ccccc1-c1nnc(NC(=O)c2ccc(S(=O)(=O)N(C)C)cc2)o1 | 0.57 | 75 | 53 | 102 | 56 | 77
COC(=O)c1ccc(NC(=S)N2CCN(Cc3ccccc3)CC2)cc1 | 0.26 | x | 92 | x | 100 | x
Cc1ccc(C(=O)CSc2nnc(-c3cccnc3)n2N)cc1 | 0.21 | 78 | 59 | 27* | 54 | 94
COc1ccccc1C1C=C(c2ccc(C)cc2)Nc2nnnn21 (centres undefined) | -1.6 | 77 | 91 | 18* | 83 | 85
COc1cc(C(=O)N2c3ccccc3CC2C)cc(OC)c1OC (centres undefined) | 0.42 | 93 | 99 | 38* | 87 | 95
CC1=NN(C(=O)COc2ccc(C)c(C)c2)C(O)(c2ccccc2)C1 (centres undefined) | x | x | 86 | x | 77 | x
CN(Cc1ccccc1)S(=O)(=O)c1ccc(S(=O)(=O)N(Cc2ccc(F)cc2)C2CCCC2)cc1 | -2.5 | 87 | 85 | 32* | 88 | 99
COc1cccc(-c2nc(-c3ccccn3)no2)c1OC | 0.76 | 104 | 107 | 94 | 107 | 96
CC(=O)n1nc(-c2ccccc2)nc1NCc1ccc(F)cc1 | -4.6* | 85 | 67 | 90 | 69 | 98
Cc1ccc2nc(SCC(=O)Nc3cc(C(F)(F)F)ccc3N3CCOCC3)[nH]c2c1 | -1.1 | 29* | 10 | 12* | 13 | 40*
CCc1nc(SCC(=O)NCc2ccc(F)cc2)c2c(=O)n(C)c(=O)n(C)c2n1 | x | 83 | 86 | 86 | 78 | 104
Cc1cccc(OCCN2CSC(=S)N(C)C2)c1 | x | 21* | 7 | 1.5* | 31 | 61
O=C(CSCC(=O)N1CCN(c2ccccc2)CC1)Nc1nc(-c2ccc(Cl)s2)cs1 | -5.6* | 98 | 54 | 76 | 40 | 99
CN1CCN(c2ncnc3c2[nH]c2ccc(F)cc23)CC1 | 0.73 | 83 | 83 | 78 | 84 | 102
Cc1cc2nc(C3CCN(Cc4nnnn4Cc4ccccc4)CC3)[nH]c2cc1C | -0.81 | x | 28 | x | 25 | x
O=C(N/N=C\c1ccc(CNS(=O)(=O)c2ccc(Cl)cc2)o1)C(=O)Nc1ccc(Oc2ccccc2)cc1 | x | x | 1.4* | x | 2.0* | x
CCCCCCOC(=O)C(C#N)c1nc2ccccc2nc1N1CCOCC1 (centres undefined) | -3.5 | 82 | 83 | 82 | 86 | 91
CCCCn1nc2cc(C(=O)NCc3ccc(OC(F)(F)F)cc3)ccc2c1OC | -0.39 | x | 95 | x | 102 | x
O=C(N/N=C\c1c(O)ccc2ccccc12)c1ccc(Cn2cccn2)o1 | x | x | 5.6* | x | 5 | x
O=C(Nc1cccc2cccnc12)c1ccc(Br)o1 | -0.1 | 71 | 83 | 37* | 87 | 90
SMILES | Cav32 inh | HUVEC prolif 384 | HCT116 bCat-KO | H69AR inhibit | PTEN del growth | Fibroblast inh
CC1CN(S(=O)(=O)c2ccccc2)CC(C)O1 (centres undefined) | -0.012 | 94 | 97 | 99 | 92 | 102
CCOc1cccc2cc(-c3cn4cc(C)ccc4n3)c(=O)oc12 | 0.47 | 92 | 1.1* | x | 1.3* | 24*
O=C1CCCc2c1cc(C(=O)NCc1ccco1)c(=O)n2-c1ccccc1 | 2.7 | 90 | 90 | 73 | 103 | 103
CN(C)CCNC(=O)/C(=C/c1ccc(-c2cccc(Cl)c2)o1)NC(=O)c1ccccc1 | x | x | 1.6* | x | 1.6* | x
Cc1ccsc1C1Nc2ccc3ncccc3c2C2=C1C(=O)CC(C)(C)C2 (centres undefined) | -3.9* | x | 11 | x | 11 | x
Oc1oc(-c2ccccc2)nc1C=Nc1cccc2ccccc12 | -1.9 | 67 | 92 | 20* | 91 | 94
CCn1c(=O)cc(SCC(=O)NCc2ccco2)c2ccccc21 | 0.89 | 60 | 24 | 39* | 37 | 89
CS(=O)(=O)c1ccc(Cl)c(NC(=O)c2ccc3ccccc3c2)c1 | x | x | 95 | x | 92 | x
Cc1ccc(-c2nc(CS(=O)CC(=O)NCc3ccc(Cl)cc3)c(C)o2)cc1 (centres undefined) | -6* | 86 | 79 | 97 | 89 | 105
CCC(=O)NC(c1ccccc1OC)c1ccc2cccnc2c1O (centres undefined) | -0.22 | 4.1* | 3.9* | 1.8* | 2.7* | 11*
O=C(Nc1cccc(F)c1)C1CC(=O)N(c2ccc(Br)cc2)C1 (centres undefined) | -5.4* | 89 | 94 | x | 95 | 108
CSc1nsc(SCc2ccc(F)cc2)n1 | 0.33 | 110 | 97 | 30* | 110 | x
O=C(NN1C(=O)c2ccccc2C1=O)C1CCCCC1 | 1.1 | x | 95 | x | 107 | x
CCOC(=O)C(NC(=O)N(C)C)(Nc1sc(C)c(CC)c1C#N)C(F)(F)F (centres undefined) | x | x | 94 | x | 100 | x
COC(=O)C1=C(CN2CCCc3ccccc32)NC(=O)NC1c1ccc(F)cc1 (centres undefined) | -3.9* | 98 | 75 | 81 | 66 | 92
Cc1ccc(C2=Nc3ccccc3NC(C)(c3ccc(C)o3)C2)o1 (centres undefined) | -5.3* | 85 | 75 | 38* | 88 | 86
COc1ccc2c(c1OC)C(=O)N1N=C(c3ccc(Cl)cc3)CC21 (centres undefined) | x | x | 92 | x | 86 | x
CCOC(=O)c1cccc(NC(=O)C2(S(=O)(=O)c3ccc(C)cc3)CC2)c1 | x | x | 75 | x | 77 | x
O=C(N=C1c2ccccc2CN1c1ccc(F)c(Cl)c1)c1cccnc1Cl | x | x | 79 | x | 69 | x
CCOC(=O)N1CCN(c2ncnc3c2oc2nc(C(C)C)c4c(c23)CCC4)CC1 | -1.2 | 24* | 90 | 48 | 83 | 98
c1ccc(-c2ccc(-c3nc(-c4ccccn4)no3)cc2)cc1 | 2.1 | 44 | 55 | 34* | 56 | 42*
C=CCc1ccc(O)c(-c2ccc(O)c(CC=C)c2)c1 | -5.4* | x | x | x | x | x
COc1cccc(NC(=O)c2nnn(CCc3ccccc3)c2N)c1 | -2.6* | 59 | 59 | 32* | 56 | 86
CCc1ccc(Nc2nnc(SCC(=O)NCCN3C(=O)CSC3=O)s2)cc1 | x | x | 77 | x | 109 | x
